≈ marks a conversion by molar mass, not a printed value.
How the values were obtained:
[1] = system: Platelet; experiment: Inhibition of porcine platelets cPLA2 alpha at 10 uM using 1-stearoyl-2-arachidonoyl-sn-glycero-3-phosphocholine as substrate incubated for 60 mins by RP-HPLC analysis relative to control; assay type: cell-based; settings: Sus scrofa
How it was run: (§1)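 Stopped with acetonitrile/methanol/0.1 M EDTA containing internal standard and NDGA; released arachidonic acid measured by RP-HPLC, UV 200 nm, after online SPE, with vs without compound. IC50s are means of at least two independent determinations.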

[2] = molecular target: T1, Fatty-acid amide hydrolase 1 (Rattus norvegicus, UniProt P97612); experiment: Inhibition of rat brain microsome FAAH using N-(2-hydroxyethyl)-4-pyren-1-ylbutanamide as substrate incubated for 60 mins by RP-HPLC analysis; assay type: microsomes
T1 sequence (P97612 whole entry): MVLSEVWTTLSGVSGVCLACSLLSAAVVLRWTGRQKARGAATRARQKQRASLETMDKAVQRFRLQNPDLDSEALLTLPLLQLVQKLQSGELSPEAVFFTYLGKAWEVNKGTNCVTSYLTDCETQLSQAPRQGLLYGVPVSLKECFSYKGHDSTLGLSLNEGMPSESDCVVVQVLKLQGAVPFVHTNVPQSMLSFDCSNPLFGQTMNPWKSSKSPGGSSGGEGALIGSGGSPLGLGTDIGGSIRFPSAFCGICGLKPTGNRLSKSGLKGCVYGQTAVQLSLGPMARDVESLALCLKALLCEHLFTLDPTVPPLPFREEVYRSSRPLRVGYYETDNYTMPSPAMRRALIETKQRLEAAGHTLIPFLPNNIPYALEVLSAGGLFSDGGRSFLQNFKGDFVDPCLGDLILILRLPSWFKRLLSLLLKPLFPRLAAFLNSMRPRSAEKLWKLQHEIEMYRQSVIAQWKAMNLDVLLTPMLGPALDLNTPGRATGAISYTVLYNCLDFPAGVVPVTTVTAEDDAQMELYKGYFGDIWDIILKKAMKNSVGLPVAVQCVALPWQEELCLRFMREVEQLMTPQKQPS

[3] = Metabolic stability in rat liver S9 fraction assessed as parent compound remaining at 20 uM after 30 mins in presence of NADPH by RP-HPLC analysis; assay type: ADME, subcellular; settings: read-out: Stability
How it was run: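 Compounds (final 20 μM) incubated aerobically with rat liver S9 fraction with or without NADPH (final 1 mM); stopped after 30 min. Percent parent remaining measured by reversed-phase HPLC with UV or MS detection; means of independent duplicates.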

[4] = Inhibition of porcine platelets cPLA2 alpha using 1-stearoyl-2-arachidonoyl-sn-glycero-3-phosphocholine as substrate incubated for 60 mins by RP-HPLC analysis; design: species or system Sus scrofa; how it was run: as §1
[5] = Lipophilicity, logP of compound by RP-HPLC analysis; assay type: physicochemical
[6] = molecular target: T2, Cytosolic phospholipase A2 (Homo sapiens, UniProt P47712); experiment: Inhibition of cPLA2 alpha (unknown origin)
T2 sequence (P47712 whole entry): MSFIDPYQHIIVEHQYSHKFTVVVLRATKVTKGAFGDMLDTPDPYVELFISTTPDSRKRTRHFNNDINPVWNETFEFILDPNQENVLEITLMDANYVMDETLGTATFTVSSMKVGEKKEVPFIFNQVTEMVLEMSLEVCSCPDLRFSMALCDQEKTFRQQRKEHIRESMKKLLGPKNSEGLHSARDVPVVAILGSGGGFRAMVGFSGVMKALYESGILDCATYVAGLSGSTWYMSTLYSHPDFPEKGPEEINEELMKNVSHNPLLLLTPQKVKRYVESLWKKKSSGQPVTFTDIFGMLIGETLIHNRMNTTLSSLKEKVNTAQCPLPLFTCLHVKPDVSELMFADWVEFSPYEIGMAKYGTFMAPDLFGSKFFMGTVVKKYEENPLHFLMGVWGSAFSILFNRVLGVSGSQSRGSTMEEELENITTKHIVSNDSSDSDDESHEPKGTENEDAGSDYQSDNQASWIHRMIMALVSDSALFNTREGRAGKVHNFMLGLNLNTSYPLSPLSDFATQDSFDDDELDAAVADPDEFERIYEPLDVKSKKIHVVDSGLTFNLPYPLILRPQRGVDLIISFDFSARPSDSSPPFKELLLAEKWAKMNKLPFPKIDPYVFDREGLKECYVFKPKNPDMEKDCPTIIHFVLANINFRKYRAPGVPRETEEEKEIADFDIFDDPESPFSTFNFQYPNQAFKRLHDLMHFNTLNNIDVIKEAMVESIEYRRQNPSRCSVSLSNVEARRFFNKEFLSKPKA
How it was run: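 Stopped with acetonitrile/methanol/0.1 M EDTA containing internal standard and NDGA. Released arachidonic acid quantified by reversed-phase HPLC, UV 200 nm, after online SPE; IC50 as mean of ≥2 independent determinations.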

[7] = molecular target: T3, Fatty-acid amide hydrolase 1 (Rattus norvegicus) (UniProt P97612); experiment: Inhibition of rat brain microsome FAAH at 10 uM using N-(2-hydroxyethyl)-4-pyren-1-ylbutanamide as substrate incubated for 60 mins by RP-HPLC analysis relative to control; assay type: microsomes
T3 sequence (whole entry): T1 sequence (P97612 whole entry)
How it was run: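 Rat brain microsomes incubated with N-(2-hydroxyethyl)-4-pyren-1-ylbutanamide (final 100 μM) in PBS containing 0.20% Triton X-100. Reaction stopped after 60 min with acetonitrile/methanol containing 6-pyren-1-ylhexanoic acid as internal standard; released 4-pyren-1-ylbutanoic acid quantified by reversed-phase HPLC with fluorescence detection, with vs without compound. IC50s are means of at least two independent determinations.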

[8] = Aqueous solubility of the compound in PBS at pH 7.4 incubated for 20 hrs by RP-HPLC analysis; assay type: physicochemical; settings: buffer, pH 7.4, 20 h
How it was run: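 Thermodynamic solubility: 1 mg test compound in 2 mL PBS (0.01 M, pH 7.4), bath-sonicated 10 min, shaken 20 h at room temperature, centrifuged; acetonitrile added to an aliquot of clear supernatant and dissolved compound quantified by reversed-phase HPLC with UV at 240 nm.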

Compound | IC50 [2] [nM] | remaining at 0.5 h, 20 µM [3] [%] | IC50 [4] [nM] | also measured
O=C(O)CCc1nnn(CC(=O)C2CCc3cc(-c4ccccc4)ccc3O2)n1 (stereo not drawn) | 94 | < 5 | > 10000 | inhibition [1]: 34%
CC(Oc1ccc(Oc2ccccc2)cc1)C(=O)Cn1nnc(CCC(=O)O)n1 (stereo not drawn) | 44 | < 5 | 540 | –
CCCCCCOc1ccc(OCC(=O)C(C)n2nnc(CCCC(=O)O)n2)cc1 (stereo not drawn) | 750 | – | 250 | –
CC(Oc1ccc(Oc2ccccc2)cc1)C(=O)Cn1nnnc1CCC(=O)O (stereo not drawn) | 880 | 86 | > 10000 | inhibition [1]: 39%
CCCCc1ccc(OCC(=O)Cn2nnc(CCC(=O)O)n2)cc1 | 27 | – | 260 | logP [5]: 3
CCCCCCOc1ccc(OC(C)C(=O)Cn2nnc(CCC(=O)O)n2)cc1 (stereo not drawn) | 34 | – | 190 | –
CC(C)CCCOc1ccc(OCC(=O)Cn2nnc(CCC(=O)O)n2)cc1 | 32 | – | 45 | logP [5]: 3.6
O=C(O)CCc1nnn(CC(=O)COc2ccc(Oc3ccccc3)cc2)n1 | 54 | < 5 | 170 | logP [5]: 2.2
CCCCCCCCc1ccc(OCC(=O)Cn2ccc3cc(C(=O)O)ccc32)cc1 | – | – | – | IC50 [6]: 24 nM
CCCCCCCCc1ccc(OCC(=O)Cn2nnc(CCC(=O)O)n2)cc1 | – | – | 19 | logP [5]: 5.5
CCCCCCOc1ccc(OCC(=O)C(C)n2nnc(CCC(=O)O)n2)cc1 (stereo not drawn) | > 10000 | – | 180 | inhibition [7]: 31%
O=C(O)CCCc1nnnn1CC(=O)COc1ccc(Oc2ccccc2)cc1 | 170 | 36 | 3300 | –
CC(Oc1ccc(Oc2ccccc2)cc1)C(=O)Cn1nnnc1CCCC(=O)O (stereo not drawn) | 170 | 71 | 4800 | –
O=C(O)CCc1nnnn1CC(=O)COc1ccc(Oc2ccccc2)cc1 | 2100 | 52 | 3000 | –
CCCCCCOc1ccc(OCC(=O)Cn2nnc(CCC(=O)O)n2)cc1 | 32 | – | 47 | logP [5]: 3.7
COc1ccc2c(c1)c(CC(=O)O)c(C)n2C(=O)c1ccc(Cl)cc1 [INDOMETHACIN] | – | – | – | solubility [8]: 246 µg/mL (≈ 688 µM)
CCCCCCCCCCOc1ccc(OCC(=O)COc2ccc(C(=O)O)cc2)cc1 | – | – | – | IC50 [6]: 7 nM
O=C(O)CCc1cn(CC(=O)COc2ccc(Oc3ccccc3)cc2)nn1 | 130 | < 5 | 850 | –
CC(Oc1ccc(Oc2ccccc2)cc1)C(=O)Cn1cc(CCC(=O)O)nn1 (stereo not drawn) | 170 | 29 | 3100 | –
CC(C)Cc1ccc(C(C)C(=O)O)cc1 (stereo not drawn) [IBUPROFEN] | – | – | – | logP [5]: 3.2
CC(Oc1ccc(Oc2ccccc2)cc1)C(=O)Cn1nnc(CCCC(=O)O)n1 (stereo not drawn) | 43 | < 5 | 730 | –
CCCCCCOc1ccc(OC(C)C(=O)Cn2nnc(CCCC(=O)O)n2)cc1 (stereo not drawn) | 34 | – | 500 | –
O=C(O)CCCc1nnn(CC(=O)COc2ccc(Oc3ccccc3)cc2)n1 | 54 | < 5 | 280 | –
CCCCCCc1ccc(OCC(=O)Cn2nnc(CCC(=O)O)n2)cc1 | 23 | – | 36 | logP [5]: 4.2
